Assay [1] addresses T1, GABA-A receptor; alpha-1/beta-3/gamma-2 (Homo sapiens, UniProt P14867+P18507+P28472).
T1 sequence (P14867 whole entry): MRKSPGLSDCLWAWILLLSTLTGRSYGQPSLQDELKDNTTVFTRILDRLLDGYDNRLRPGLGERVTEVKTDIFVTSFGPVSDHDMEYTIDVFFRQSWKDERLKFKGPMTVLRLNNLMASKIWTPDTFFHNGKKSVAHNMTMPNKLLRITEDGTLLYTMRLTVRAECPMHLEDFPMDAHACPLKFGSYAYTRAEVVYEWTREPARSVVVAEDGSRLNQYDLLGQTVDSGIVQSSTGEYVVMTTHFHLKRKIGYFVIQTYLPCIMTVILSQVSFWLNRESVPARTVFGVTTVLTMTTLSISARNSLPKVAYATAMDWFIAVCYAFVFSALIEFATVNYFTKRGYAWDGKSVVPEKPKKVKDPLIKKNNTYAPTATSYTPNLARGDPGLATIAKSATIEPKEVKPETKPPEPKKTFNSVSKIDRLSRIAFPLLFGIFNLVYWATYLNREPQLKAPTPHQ
T1 sequence (P18507 whole entry): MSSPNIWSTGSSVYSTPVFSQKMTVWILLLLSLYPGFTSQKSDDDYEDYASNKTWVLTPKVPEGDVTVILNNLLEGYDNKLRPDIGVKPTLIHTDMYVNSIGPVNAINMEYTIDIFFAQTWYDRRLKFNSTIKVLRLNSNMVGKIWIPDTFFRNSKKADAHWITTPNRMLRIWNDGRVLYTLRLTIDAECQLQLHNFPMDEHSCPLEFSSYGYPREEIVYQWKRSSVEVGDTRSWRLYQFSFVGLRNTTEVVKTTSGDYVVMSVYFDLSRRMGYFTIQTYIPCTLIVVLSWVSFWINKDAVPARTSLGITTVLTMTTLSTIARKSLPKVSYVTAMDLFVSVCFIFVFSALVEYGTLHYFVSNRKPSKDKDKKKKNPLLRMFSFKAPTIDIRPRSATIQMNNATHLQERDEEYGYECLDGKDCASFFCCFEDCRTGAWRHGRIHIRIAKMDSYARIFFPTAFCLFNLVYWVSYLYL
T1 sequence (P28472 whole entry): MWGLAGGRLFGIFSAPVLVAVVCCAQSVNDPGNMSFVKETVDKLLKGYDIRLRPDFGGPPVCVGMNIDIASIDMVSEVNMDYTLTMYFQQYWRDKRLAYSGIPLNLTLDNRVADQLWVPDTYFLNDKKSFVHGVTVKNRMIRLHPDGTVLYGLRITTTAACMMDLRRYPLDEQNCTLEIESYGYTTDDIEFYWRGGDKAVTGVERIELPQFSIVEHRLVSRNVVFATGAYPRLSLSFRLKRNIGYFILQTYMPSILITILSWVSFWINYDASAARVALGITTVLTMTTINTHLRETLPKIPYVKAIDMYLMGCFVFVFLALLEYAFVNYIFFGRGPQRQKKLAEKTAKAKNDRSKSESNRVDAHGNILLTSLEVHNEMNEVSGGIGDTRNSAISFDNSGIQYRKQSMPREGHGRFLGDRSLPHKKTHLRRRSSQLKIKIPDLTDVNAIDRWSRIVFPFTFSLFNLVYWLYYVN
In words: Binding affinity for human recombinant gamma-aminobutyric-acid (GABA) A receptor alpha-1-beta-3-gamma-2. The class given is protein-complex assay.

The target of assay [2] is T2, GABA-A receptor; alpha-2/beta-3/gamma-2 (Homo sapiens, UniProt P18507+P28472+P47869).
T2 sequence (P18507 whole entry): T1 sequence (P18507 whole entry)
T2 sequence (P28472 whole entry): T1 sequence (P28472 whole entry)
T2 sequence (P47869 whole entry): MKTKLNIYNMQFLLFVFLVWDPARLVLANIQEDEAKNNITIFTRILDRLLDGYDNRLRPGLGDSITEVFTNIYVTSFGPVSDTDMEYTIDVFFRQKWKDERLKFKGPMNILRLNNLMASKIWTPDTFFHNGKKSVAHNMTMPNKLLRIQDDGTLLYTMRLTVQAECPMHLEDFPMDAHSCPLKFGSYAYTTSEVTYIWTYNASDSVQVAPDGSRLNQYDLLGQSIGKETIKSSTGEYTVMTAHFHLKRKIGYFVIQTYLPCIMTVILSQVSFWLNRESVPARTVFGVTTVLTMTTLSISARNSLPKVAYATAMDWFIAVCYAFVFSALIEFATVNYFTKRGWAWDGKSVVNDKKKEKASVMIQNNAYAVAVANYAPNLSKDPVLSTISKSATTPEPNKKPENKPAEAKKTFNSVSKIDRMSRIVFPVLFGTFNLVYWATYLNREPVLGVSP
In words: Binding affinity to human recombinant gamma-aminobutyric-acid (GABA) A receptor alpha-2-beta-3-gamma-2. The class given is protein-complex assay.

Assay [3] addresses T3, GABA-A receptor; alpha-5/beta-3/gamma-2 (Homo sapiens, UniProt P18507+P28472+P31644).
T3 sequence (P18507 whole entry): T1 sequence (P18507 whole entry)
T3 sequence (P28472 whole entry): T1 sequence (P28472 whole entry)
T3 sequence (P31644 whole entry): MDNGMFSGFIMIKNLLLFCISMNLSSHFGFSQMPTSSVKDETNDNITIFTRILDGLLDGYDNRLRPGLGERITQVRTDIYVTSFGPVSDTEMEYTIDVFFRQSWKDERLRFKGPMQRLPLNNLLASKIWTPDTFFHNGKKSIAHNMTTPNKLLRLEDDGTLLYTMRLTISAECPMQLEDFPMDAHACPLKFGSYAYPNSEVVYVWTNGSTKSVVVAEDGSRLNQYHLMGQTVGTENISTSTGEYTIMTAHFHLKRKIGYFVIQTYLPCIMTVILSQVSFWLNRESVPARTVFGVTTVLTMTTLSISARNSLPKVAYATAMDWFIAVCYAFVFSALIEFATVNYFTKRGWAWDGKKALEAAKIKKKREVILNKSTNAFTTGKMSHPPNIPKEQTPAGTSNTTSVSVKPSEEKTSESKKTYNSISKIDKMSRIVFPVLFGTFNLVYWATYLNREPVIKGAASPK
In words: Binding affinity for human recombinant gamma-aminobutyric-acid (GABA) A receptor alpha-5-beta-3-gamma-2. The class given is protein-complex assay.

Assay [4] concerns the target T4, GABA-A receptor; alpha-3/beta-3/gamma-2 (Homo sapiens, UniProt P18507+P28472+P34903).
T4 sequence (P18507 whole entry): T1 sequence (P18507 whole entry)
T4 sequence (P28472 whole entry): T1 sequence (P28472 whole entry)
T4 sequence (P34903 whole entry): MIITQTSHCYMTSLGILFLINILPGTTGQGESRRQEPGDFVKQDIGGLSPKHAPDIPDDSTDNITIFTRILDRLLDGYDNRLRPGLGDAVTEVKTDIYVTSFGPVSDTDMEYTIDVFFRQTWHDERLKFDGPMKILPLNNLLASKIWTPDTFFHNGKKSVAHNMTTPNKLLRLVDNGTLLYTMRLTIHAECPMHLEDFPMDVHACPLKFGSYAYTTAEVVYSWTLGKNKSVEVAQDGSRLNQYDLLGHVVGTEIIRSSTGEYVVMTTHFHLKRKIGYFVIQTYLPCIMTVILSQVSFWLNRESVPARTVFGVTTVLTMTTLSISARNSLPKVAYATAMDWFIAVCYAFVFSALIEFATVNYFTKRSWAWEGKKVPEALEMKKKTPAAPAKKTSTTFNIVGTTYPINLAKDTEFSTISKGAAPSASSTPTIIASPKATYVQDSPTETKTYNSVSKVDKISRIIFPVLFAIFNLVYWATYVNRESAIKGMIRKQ
In words: Binding affinity for human recombinant gamma-aminobutyric-acid (GABA) A receptor alpha-3-beta-3-gamma-2. The class given is protein-complex assay.

Assay [5] deals with GABA-A receptor; alpha-6/beta-3/gamma-2 (Homo sapiens, UniProt P18507+P28472+Q16445). In words: Binding affinity for human recombinant gamma-aminobutyric-acid (GABA) A receptor alpha-6-beta-3-gamma-2. The class given is protein-complex assay. Summed up: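 Ltk⁻ cells expressing human α6β3γ2 were harvested by scraping into PBS, centrifuged at 3000g and resuspended in 10 mM KH₂PO₄/100 mM KCl (pH 7.4). Incubation was 1 h at 4 °C with filter harvest and scintillation counting.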
GABA-A receptor; alpha-6/beta-3/gamma-2, sequence (Q16445 whole entry, one chain of several): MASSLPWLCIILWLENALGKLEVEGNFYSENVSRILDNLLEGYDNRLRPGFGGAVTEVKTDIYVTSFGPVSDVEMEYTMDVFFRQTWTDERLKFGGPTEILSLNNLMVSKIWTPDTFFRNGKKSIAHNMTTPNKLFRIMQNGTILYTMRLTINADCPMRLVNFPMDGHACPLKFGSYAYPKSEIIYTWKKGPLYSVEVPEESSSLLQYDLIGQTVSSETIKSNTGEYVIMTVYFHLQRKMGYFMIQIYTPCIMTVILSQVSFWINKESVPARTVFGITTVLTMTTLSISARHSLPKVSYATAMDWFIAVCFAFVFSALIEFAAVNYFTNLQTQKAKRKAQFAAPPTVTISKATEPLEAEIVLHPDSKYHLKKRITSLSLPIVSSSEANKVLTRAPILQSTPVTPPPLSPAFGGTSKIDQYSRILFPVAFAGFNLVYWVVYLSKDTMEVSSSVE

Assay [6] in a line: Selectivity ratio of alpha1 beta-3 gamma2 GABA A / BzR and alpha5 beta-3 gamma2 GABA A / BzR.
The target in assay [7] is T1, GABA-A receptor; alpha-1/beta-3/gamma-2. In words: Binding affinity towards human GABA-A receptor alpha-1-beta-3-gamma-2 subunits. The class given is protein-complex assay.

Where only a bound is given, the exact number is not on record here.

A word on the Ki: it is a dissociation constant, usually derived from enzyme kinetics or from competition with a known ligand. Regarding `CN1C(=O)CN=C(c2ccccc2)c2cc(C#N)ccc21`, the inhibition constant (Ki) in assay [1] is 320 nM; in assay [2] it was 310 nM; in assay [3] it was 265 nM; in assay [4] it was 350 nM; in assay [5], over 3000 nM. The Ratio in assay [6] amounted to 1.2.

As for `C#Cc1ccc2c(c1)C(c1ccccc1)=NCC(=O)N2C`, the Ki is 76.3 nM in assay [1]; 42.1 nM in assay [2]; 6.8 nM in assay [3]; 47.4 nM in assay [4]; over 3000 nM in assay [5]. The Ratio in assay [6] came to 11.2.

Take `CN1C(=O)CN=C(c2ccccc2)c2cc(C#C[Si](C)(C)C)ccc21`: the Ki was 94 nM in assay [1]; 73 nM in assay [2]; 63 nM in assay [3]; 203 nM in assay [4]; over 3000 nM in assay [5]. Further, the Ratio in assay [6] turned out to be 1.49.

Consider `CN1C(=O)CN=C(c2cccs2)c2cc(F)ccc21`, for which the Ki in assay [1] was 141 nM; in assay [2], 215 nM; in assay [3], 65.5 nM; in assay [4] it was 205 nM; in assay [5], over 300 nM. Besides, in assay [6], the Ratio was found to be 2.15.

Consider `O=C1CN=C(c2ccccc2)c2ccccc2N1` [RO-052921], for which the Ki is 286 nM in assay [1]; 233 nM in assay [2]; 140 nM in assay [3]; 350 nM in assay [4]; over 3000 nM in assay [5]. The Ratio in assay [6] worked out at 2.04.

In the case of `CN1C(=O)CN=C(c2ccccc2)c2ccccc21`, the Ki in assay [1] was 81 nM; in assay [2], 138 nM; in assay [3] it was 96 nM; in assay [4], 318 nM; in assay [5], over 3000 nM. Also, the Ratio in assay [6] was determined as 0.84.

On to `CC(C)(C)C(=O)Oc1ccc2c(c1)[nH]c1c3c4ccccc4nc-3c[nH]c12`, for which the Ki was 156 nM in assay [7], over 3000 nM in assay [3] and over 10000 nM in assay [5].

As to `CN1C(=O)CN=C(c2ccccc2)c2cc(Br)ccc21`, the inhibitory constant (Ki) is 9.4 nM in assay [1]; 9.3 nM in assay [2]; 7.7 nM in assay [3]; 31 nM in assay [4]; over 3000 nM in assay [5]. The Ratio in assay [6] is 1.22.

For the molecule `CCOC(=O)c1ncn2c1CN(C)C(=O)c1ccccc1-2` [RO-147437], the Ki was 1.2 nM in assay [1]; 2 nM in assay [2]; 0.4 nM in assay [3]; 1.1 nM in assay [4]; over 300 nM in assay [5]. In addition, the Ratio in assay [6] was found to be 3.

Regarding `CN1C(=O)CN=C(c2cccs2)c2cc(Cl)ccc21`, the Ki in assay [1] is 19.2 nM; in assay [2] it was 13.2 nM; in assay [3] it was 11.5 nM; in assay [4], 13.4 nM; in assay [5] it was over 300 nM. Also, the Ratio in assay [6] came out at 1.7.

Consider `O=C1CN=C(c2cccs2)c2cc(F)ccc2N1`, for which the Ki in assay [1] is 175 nM; in assay [2], 335 nM; in assay [3], 150 nM; in assay [4] it was 405 nM; in assay [5], over 300 nM. The Ratio in assay [6] is 1.17.

Turning to `COC(=O)c1cc2c3cc(NC4CCCCC4)ccc3nc-2c[nH]1`, the Ki in assay [1] is 2.39 nM; in assay [2], 17.4 nM; in assay [3], 316 nM; in assay [4], 14.4 nM; in assay [5], over 10000 nM.

`C[Si](C)(C)C#Cc1ccc(-n2[nH]c3c(cnc4ccccc43)c2=O)cc1`: the Ki in assay [1] is 3 nM; in assay [2] it was 3.7 nM; in assay [3], 24 nM; in assay [4], 4.7 nM; in assay [5], over 1000 nM.

Turning to `Clc1cccn2c1nc1c3c4ccccc4nc-3c[nH]c12`, the inhibitory constant (Ki) in assay [1] is over 3000 nM; in assay [2], over 3000 nM; in assay [3] it was over 10000 nM; in assay [4] it was over 3000 nM; in assay [5], over 10000 nM.

Consider `c1ccc2c(c1)[nH]c1c2ncc2[nH]c3ccccc3c21`, for which the Ki in assay [1] was 1.1 nM; in assay [2], 1.2 nM; in assay [3], 40.3 nM; in assay [4] it was 1.1 nM; in assay [5], over 1000 nM.

As for `CCOC(=O)c1[nH]cc2nc3ccc(O)cc3c-2c1COC`, the inhibitory constant (Ki) in assay [1] was determined as 2 nM; in assay [2] it was 5.4 nM; in assay [3], 18.5 nM; in assay [4] it was 10.8 nM; in assay [5] it was 3000 nM.

`S=C=Nc1cc2c3ccccc3nc-2c[nH]1`: the Ki in assay [1] was 67.2 nM; in assay [2], 120 nM; in assay [3], over 3000 nM; in assay [4], 141 nM; in assay [5], over 10000 nM.

The values are drawn from ChEMBL document CHEMBL1132940, “Pharmacophore/receptor models for GABA(A)/BzR subtypes (alpha1beta3gamma2, alpha5beta3gamma2, and alpha6beta3gamma2) via a comprehensive ligand-mapping approach” (J Med Chem, 2000).
